Bioassay records from PubChem BioAssay.
PLCb3 inh – blocks human PLC-beta3 enzyme activity; Purified PLC-beta3, fluorogenic substrate, fluorescence; inhibition, % at 12.2 µM; hit rate 0.18% among 370,000; AID 720704;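 note: 0% = median of compound wells on plate and 100% = full blocker control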
PLCg1 inh – blocks human PLC-gamma1 enzyme activity | hit rate 0.84% among 370,000 | purified PLC-gamma1, fluorogenic substrate, fluorescence | P19174 | inhibition, % at 12.2 µM | AID 720700; in the data active = inhibition above about 9.5%
Target sequence (P19174 whole entry, looked up): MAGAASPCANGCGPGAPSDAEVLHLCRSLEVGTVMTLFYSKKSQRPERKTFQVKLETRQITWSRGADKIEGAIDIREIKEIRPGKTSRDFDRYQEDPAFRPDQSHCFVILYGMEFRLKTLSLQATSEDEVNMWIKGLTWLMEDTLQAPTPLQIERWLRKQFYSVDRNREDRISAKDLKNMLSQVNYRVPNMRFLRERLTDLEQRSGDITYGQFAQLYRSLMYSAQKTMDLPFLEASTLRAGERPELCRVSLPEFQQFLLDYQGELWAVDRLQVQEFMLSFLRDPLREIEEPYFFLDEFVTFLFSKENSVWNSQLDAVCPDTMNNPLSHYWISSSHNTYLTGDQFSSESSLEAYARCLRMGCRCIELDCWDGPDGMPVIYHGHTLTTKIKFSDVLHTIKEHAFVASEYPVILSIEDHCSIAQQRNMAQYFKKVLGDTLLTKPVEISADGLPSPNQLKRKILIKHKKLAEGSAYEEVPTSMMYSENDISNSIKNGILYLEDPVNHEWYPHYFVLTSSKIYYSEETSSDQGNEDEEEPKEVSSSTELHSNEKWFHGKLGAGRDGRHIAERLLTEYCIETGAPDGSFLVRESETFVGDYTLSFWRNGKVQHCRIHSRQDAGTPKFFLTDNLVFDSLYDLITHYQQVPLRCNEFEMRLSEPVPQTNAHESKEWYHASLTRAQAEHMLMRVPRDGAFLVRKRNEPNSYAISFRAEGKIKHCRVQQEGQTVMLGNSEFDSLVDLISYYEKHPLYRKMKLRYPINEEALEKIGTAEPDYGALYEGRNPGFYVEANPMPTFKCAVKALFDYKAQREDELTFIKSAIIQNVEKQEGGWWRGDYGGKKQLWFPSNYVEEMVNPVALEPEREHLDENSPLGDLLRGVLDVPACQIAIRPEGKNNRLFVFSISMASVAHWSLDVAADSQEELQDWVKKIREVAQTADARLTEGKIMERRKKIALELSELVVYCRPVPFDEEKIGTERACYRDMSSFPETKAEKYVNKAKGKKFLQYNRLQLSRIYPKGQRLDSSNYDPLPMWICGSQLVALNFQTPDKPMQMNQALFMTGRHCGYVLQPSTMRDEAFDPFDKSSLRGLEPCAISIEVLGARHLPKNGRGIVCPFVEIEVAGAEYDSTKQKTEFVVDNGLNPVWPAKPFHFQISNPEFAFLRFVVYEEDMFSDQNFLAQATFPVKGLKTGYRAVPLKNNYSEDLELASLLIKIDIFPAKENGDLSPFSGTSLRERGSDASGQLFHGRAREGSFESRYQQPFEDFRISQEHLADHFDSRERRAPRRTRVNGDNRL
ADAM10 inh – inhibits human ADAM10. recombinant ADAM10, EDANS/DABCYL FRET peptide cleavage, 3 h. O14672. hit rate 0.62% among 370,000. inhibition, % at 7 µM;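 active = inhibition above a per-campaign cutoff equal to the mean of compounds falling between control-based bounds plus 3 SD, cut at about 20% in these data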;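 note: 0% = DMSO wells while the 100% control is not disclosed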
DDE Tn6 FP inh – inhibitors of Tn6 peptide binding to human fibrin DD(E); P02675; Fibrin DD(E) TRITC-Tn6 fluorescence polarization displacement; hit rate 0.21% among 370,000; inhibition, % at 8.3 µM;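 active = inhibition above a per-campaign cutoff: mean of compounds within control limits plus 3 SD, cut at about 15% in these data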;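 note: 0% = median of all compound wells on the plate and 100% = blocking peptide control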
ADAM17 inh – inhibitors of human ADAM17; inhibition, % at 6.95 µM; P78536; recombinant ADAM17, EDANS/DABCYL FRET peptide cleavage; hit rate 0.83% among 370,000;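 active = inhibition above the mean of compounds lying between control limits plus 3 SD, set per campaign, cut at about 8.5% in these data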;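 note: 0% = DMSO-only wells as the low control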
Tn7 DDE FP – inhibitors of Tn7 peptide binding to human fibrin DD(E); FP displacement of FITC-Tn7 peptide from fibrin DD(E); 0% = median of compound wells per plate; inhibition, % at 8.3 µM; hit rate 0.13% among 370,000;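 active = inhibition above the mean of compounds falling within the control limits plus 3 SD of them, cut at about 14% in these data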;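 note: 0% = plate median of compound wells and 100% = 10 µM Aha-Tn7 peptide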
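Assay system: Human fibrin DD(E) protein | Medium: Tris buffer with calcium and detergent, pH 7.8 | Reagent: 0.1 µM fluorescent Tn7 | Compound dosing: Single point at 8.3 µM | Times: 10 min preincubation, 3 h with tracer, room temperature | Detection: Fluorescence polarization of the labelled Tn7 tracer | Controls: Aha-Tn7 high control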
PLCgamma1 ctr – PLC-gamma1 inhibition, counter-screen for PLC-beta3 hits; shares compounds with PLCg1 inh; purified PLC-gamma1, fluorogenic substrate, fluorescence; inhibition, % at 12.3 µM; hit rate 3.1% among 3,300; in the data active = inhibition above about 9.5%
PLCbeta3 conf – confirmation of human PLC-beta3 inhibitors. shares compounds with PLCg1 inh. purified PLC-beta3, fluorogenic substrate fluorescence. inhibition, % at 12.3 µM. hit rate 1% among 3,300
Starred values were filed as active, the others as inactive; i = inactive; nt = not tested or not shown. An excerpt weighted towards active compounds, which were near 2.3% of everything screened. Cut-off read from the data, not from the text of the source, unless noted: active = inhibition above about 11%; inactive = the rest.

SMILES	PLCb3 inh	PLCg1 inh	ADAM10 inh	DDE Tn6 FP inh	ADAM17 inh	Tn7 DDE FP	PLCgamma1 ctr	PLCbeta3 conf
CC(C)(C)CNC(=O)C1(C)CCN1C(=O)c1ccccc1CCc1ccccc1 (centres undefined)	3	2	-6	-1	2	-5	nt	nt
C=CCn1c(SCC(=O)OC(C)C)nnc1-c1ccc(C)cc1	0	-4	-10	1	-4	-4	nt	nt
Cc1cc(C)nc(Nc2nc(C(N)CCc3ccccc3)cs2)n1 (centres undefined)	11*	14*	12	3	8	-9	-6	-14
O=C(NCc1ccc(Cl)c(Cl)c1)O[C@H]1CC[C@@]23CCCN2C(=O)CCC[C@H]3C1	-2	2	0	5	-5	-3	nt	nt
CC(=O)NC(Cc1ccc(F)cc1)C(=O)NC1CCN(C(=O)Nc2ccc(F)cc2)CC1 (centres undefined)	-5	1	-3	-4	-2	-7	nt	nt
Clc1cc(Br)ccc1OCCOCCN1CCOCC1	14*	13*	15	4	6	-2	-4	0
CC1CCCCC1NC(=S)NC(=O)c1ccccc1Cl (centres undefined)	-3	11*	9	12	8	-2	-4	-4
CCOC(=O)[C@@]12CCCC3=C1N(CCC3)C(=O)[C@H]2CC(=O)NCCCOC	-2	1	-7	5	-5	0	nt	nt
CC(=O)NC[C@H]1O[C@@H](n2ccc(N)nc2=O)[C@H](O)[C@@H]1O	9	10*	3	-4	5	-2	-4	1
Cc1ccc(NS(=O)(=O)c2ccc(NC(=O)c3cccs3)cc2)c(C)c1	2	2	11	3	7	-7	nt	nt
C=CCN1C(=O)[C@@H](CC(=O)NCC23CC4CC(CC(C4)C2)C3)[C@]2(C(=O)OCC)CCCCC/C=C/12	-2	3	1	4	0	7	nt	nt
COc1cccc(C(=O)Nc2ccc(-n3nncc3C(C)(C)C)cc2)c1	12*	9	12	-7	7	0	-151	4
O=C(c1cccc([N+](=O)[O-])c1)N1CCN(c2ccc(Cl)cc2)CC1	2	11*	10	2	-1	1	2	-1
CC(C)Cc1ccc(S(=O)(=O)Nc2cccnc2)cc1	0	9.8*	10	-2	2	-4	-5	-8
CCCCN(CCCC)CC(O)COc1ccccc1C(=O)Nc1ccccc1 (centres undefined)	11*	7	2	-7	6	-13	0	0
CCSc1nnc(NC(=O)c2cc(C)oc2C)s1	3	11*	-5	0	2	-6	-6	-3
O[C@@H]1[C@@H](O)[C@H](n2c3ccc(Cl)cc3c3ccc4c5cc(Cl)ccc5[nH]c4c32)OC[C@H]1O	-4	-3	-53	-14	-17	2	nt	nt
COc1ccc(NC(=O)Cc2ccc(C)cc2)c([N+](=O)[O-])c1	14*	8	6	-6	5	5	-3	6
CC(=O)Nc1ccc(NC(=O)c2ccc(-c3ccccc3Cl)o2)cc1	-15	-9	3	3	-2	10	nt	nt
O=C(Nc1cc(S(=O)(=O)N2CCOCC2)ccc1N1CCCC1)c1cc2c(s1)CCCC2	-8	-4	2	2	2	3	nt	nt
Nc1nc(SCC(=O)Nc2ccccc2Oc2ccccc2)n[nH]1	12*	8	13	10	7	-8	-6	-5
O=S1(=O)c2ccc(N3CCC[C@H]3CO)cc2O[C@H]2CCN1C2	1	-3	-6	6	-7	-1	nt	nt
COc1cccc(NC(=O)Nc2nc3ncccn3c2-c2ccc(F)c(F)c2)c1	i	-496	-253	-2	-69	12	nt	nt
C/C(=N\N=C(/N)SC1CC(=O)N(c2ccc(Cl)c(Cl)c2)C1=O)c1cccs1 (centres undefined)	1	-1	-3	5	-2	-3	nt	nt
CCOC(=O)C1CCN(Cc2ccc(O)c(OC)c2)CC1	3	12*	-1	7	2	-5	-1	0
SMILES	PLCb3 inh	PLCg1 inh	ADAM10 inh	DDE Tn6 FP inh	ADAM17 inh	Tn7 DDE FP	PLCgamma1 ctr	PLCbeta3 conf
CC(Oc1ccc([N+](=O)[O-])cc1)C(=O)NCC1CCCO1 (centres undefined)	3	11*	6	-6	3	-6	-1	4
CCOc1ccc2nc(NC(=O)C3CCCN(S(=O)(=O)c4cccc5nonc45)C3)sc2c1 (centres undefined)	2	0	3	-2	-3	5	nt	nt
CCOc1ccc(NC(=S)Nc2ccc(F)cc2)cc1	-6	-2	-2	1	-3	3	nt	nt
O=C(CCN1CCN(c2ccccc2F)CC1)Nc1ccccc1F	6	11*	11	8	4	1	-3	-1
Cc1c(NC(=S)N/N=C/C=C/c2ccc([N+](=O)[O-])cc2)c(=O)n(-c2ccccc2)n1C	4	12*	18	-1	7	-7	11*	5
CC(=O)CC[C@H]1CC[C@]2(CCCN(C(=O)c3ccco3)C2)O1	3	0	-5	0	-3	-1	nt	nt
Cc1[nH]n(-c2ccccc2)c(=O)c1C(=O)c1ccccc1	2	4	-8	6	0	-5	nt	nt
COc1ccc(C)cc1S(=O)(=O)Nc1ccccc1C	10	11*	13	-5	6	-4	-6	-4
COCc1nnc(NC(=O)c2ccc(NC(C)=O)cc2)s1	14*	4	4	2	4	2	-6	-1
Cc1nc2cc(C(=O)N3CCN(C(=O)C(Cl)Cl)CC3)ccc2n1C1CCCC1	-6	-2	-15	-6	-2	5	nt	nt
Cc1cccc(NC(=O)Cn2c(O)c(N=NC(=O)c3ccccc3O)c3ccccc32)c1	2	11*	0	0	4	-8	8	-1
COc1ccc(NC(=O)CN2CCC(C)CC2)c([N+](=O)[O-])c1	3	-3	1	-6	-2	3	nt	nt
COc1ccc(NS(=O)(=O)Cc2ccccc2Cl)cn1	3	12*	12	0	2	-3	-1	5
COc1ccccc1C(=O)N1CC(=O)Nc2ccc(F)cc2C1c1ccccc1 (centres undefined)	3	9.6*	-1	-1	8	2	-10	-2
CCOC(=O)[C@]12CCCCC/C=C\1N(Cc1ccc(OC)cc1)C(=O)[C@H]2CC(=O)N1CCN(C(=O)C2CC2)CC1	0	1	-13	0	-2	4	nt	nt
O=C(NC1CCCCN(Cc2cccc(F)c2)C1=O)c1ccc(-c2ccccc2)cc1 (centres undefined)	-2	1	7	-7	3	1	nt	nt
COc1cc(CNn2cn[nH]c2=S)cc(Cl)c1OCc1ccc(F)cc1	4	1	11	1	-1	-1	nt	nt
